{
  "source": "ChEMBL document CHEMBL1828623",
  "about": "“Overcoming hERG activity in the discovery of a series of 4-azetidinyl-1-aryl-cyclohexanes as CCR2 antagonists” (Bioorg Med Chem Lett, 2011)",
  "data": [
    {"molecular_target": "Voltage-gated inwardly rectifying potassium channel KCNH2 (Homo sapiens, UniProt Q12809)", "sequence (Q12809 whole entry)": "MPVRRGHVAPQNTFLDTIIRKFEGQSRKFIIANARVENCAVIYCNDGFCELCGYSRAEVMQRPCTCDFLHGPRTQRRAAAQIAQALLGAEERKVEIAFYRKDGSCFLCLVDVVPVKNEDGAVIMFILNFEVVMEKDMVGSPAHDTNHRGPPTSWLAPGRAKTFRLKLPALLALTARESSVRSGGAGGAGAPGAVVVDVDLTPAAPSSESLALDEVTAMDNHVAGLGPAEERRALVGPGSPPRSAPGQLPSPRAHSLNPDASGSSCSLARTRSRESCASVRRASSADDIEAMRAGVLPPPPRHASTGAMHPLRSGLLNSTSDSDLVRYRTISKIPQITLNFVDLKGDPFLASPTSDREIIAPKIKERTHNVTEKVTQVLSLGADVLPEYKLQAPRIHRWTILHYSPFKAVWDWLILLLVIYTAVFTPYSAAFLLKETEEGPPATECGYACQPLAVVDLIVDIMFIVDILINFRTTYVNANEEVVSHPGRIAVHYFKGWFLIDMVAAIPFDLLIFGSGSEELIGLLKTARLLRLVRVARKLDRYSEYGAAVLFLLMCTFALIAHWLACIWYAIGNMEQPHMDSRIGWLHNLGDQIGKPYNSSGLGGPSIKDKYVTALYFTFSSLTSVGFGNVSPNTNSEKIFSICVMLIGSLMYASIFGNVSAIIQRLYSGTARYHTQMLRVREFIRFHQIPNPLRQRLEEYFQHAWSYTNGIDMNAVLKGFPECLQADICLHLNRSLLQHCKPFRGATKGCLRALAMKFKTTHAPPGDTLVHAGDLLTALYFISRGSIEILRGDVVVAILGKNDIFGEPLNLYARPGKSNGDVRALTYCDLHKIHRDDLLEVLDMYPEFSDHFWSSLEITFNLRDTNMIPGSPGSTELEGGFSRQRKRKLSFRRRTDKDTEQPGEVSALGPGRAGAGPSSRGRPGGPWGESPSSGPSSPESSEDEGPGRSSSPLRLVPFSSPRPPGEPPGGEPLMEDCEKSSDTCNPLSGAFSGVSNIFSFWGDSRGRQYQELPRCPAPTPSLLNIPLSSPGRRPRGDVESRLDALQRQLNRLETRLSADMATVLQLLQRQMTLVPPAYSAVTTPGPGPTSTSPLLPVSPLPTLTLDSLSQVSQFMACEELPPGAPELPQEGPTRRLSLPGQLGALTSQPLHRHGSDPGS", "assay": "Displacement of [3H]astemizole from human ERG expressed in HEK293 cells after 1 hr", "units": {"IC50": "nM"}, "values": [
      {"smiles": "O=C(CNC(=O)c1ccc(C(F)(F)F)cc1)NC1CN([C@H]2CC[C@H](c3ccc4c(c3)OCO4)CC2)C1", "IC50": 1500},
      {"smiles": "O=C(CNC(=O)c1cccc(C(F)(F)F)c1)NC1CN(C2CCC(c3c[nH]c4ccccc34)CC2)C1", "note": "(mixture of isomers)", "IC50": 2400}
    ]},
    {"molecular_target": "C-C chemokine receptor type 2 (Homo sapiens, UniProt P41597)", "sequence (P41597 whole entry)": "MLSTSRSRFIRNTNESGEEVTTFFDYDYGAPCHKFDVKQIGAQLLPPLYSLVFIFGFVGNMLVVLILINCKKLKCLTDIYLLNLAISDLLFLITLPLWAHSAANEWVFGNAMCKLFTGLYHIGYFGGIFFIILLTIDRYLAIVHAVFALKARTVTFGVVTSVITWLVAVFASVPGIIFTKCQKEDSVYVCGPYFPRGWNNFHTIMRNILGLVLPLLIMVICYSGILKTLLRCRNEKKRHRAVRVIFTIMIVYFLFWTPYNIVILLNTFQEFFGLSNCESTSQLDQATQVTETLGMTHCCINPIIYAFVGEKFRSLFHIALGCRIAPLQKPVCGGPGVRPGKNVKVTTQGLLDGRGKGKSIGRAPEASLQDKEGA", "assay": "Displacement of [125I]-MCP1 from CCR2 in human THP1 cells after 2 hrs by microplate scintillation and luminescence counting", "type": "cell-based, THP-1", "in_short": "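They were incubated with 0.5 nM ¹²⁵I-MCP-1 and varying test compound concentrations for 2 h at 30 °C. Cold MCP-1 defined nonspecific binding. Buffer-only blanks were subtracted and values compared with vehicle.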", "units": {"IC50": "nM"}, "values": [
      {"smiles": "O=C(CNC(=O)c1cccc(C(F)(F)F)c1)NC1CN([C@H]2CC[C@H](c3ccc(C(=O)O)cc3)CC2)C1", "IC50": 70},
      {"smiles": "O=C(CNC(=O)c1cccc(C(F)(F)F)c1)NC1CN(C2CCN(c3ccc4c(c3)OCO4)CC2)C1", "IC50": "> 25000"},
      {"smiles": "O=C(CNC(=O)c1cccc(C(F)(F)F)c1)NC1CN([C@H]2CC[C@](CO)(c3ccccc3)CC2)C1", "IC50": "> 25000"},
      {"smiles": "O=C(CNC(=O)c1cccc(C(F)(F)F)c1)NC1CN([C@H]2CC[C@](O)(c3ccc4c(c3)OCC4)CC2)C1", "IC50": 25},
      {"smiles": "O=C(CNC(=O)c1cccc(C(F)(F)F)c1)NC1CN([C@H]2CC[C@H](c3cccnc3)CC2)C1", "IC50": 45},
      {"smiles": "O=C(CNC(=O)c1cccc(C(F)(F)F)c1)NC1CN([C@H]2CC[C@H](c3ccc(O)cn3)CC2)C1", "IC50": 13},
      {"smiles": "O=C(CNC(=O)c1ccccc1)NC1CN([C@H]2CC[C@H](c3ccc4c(c3)OCO4)CC2)C1", "IC50": 390},
      {"smiles": "O=C(CNC(=O)c1cccc(C(F)(F)F)c1)NC1CN([C@H]2CC[C@](O)(c3cccnc3)CC2)C1", "IC50": 190},
      {"smiles": "COc1ccc([C@H]2CC[C@H](N3CC(NC(=O)CNC(=O)c4cccc(C(F)(F)F)c4)C3)CC2)cn1", "IC50": 7},
      {"smiles": "O=C(CNC(=O)c1cccc(C(F)(F)F)c1)NC1CN([C@H]2CC[C@@H](c3ccc4c(c3)OCO4)CC2)C1", "IC50": 5},
      {"smiles": "O=C(CNC(=O)c1cccc(C(F)(F)F)c1)NC1CN([C@H]2CC[C@H](c3ccc(N4CCCC4)cc3)CC2)C1", "IC50": 61},
      {"smiles": "COc1cc([C@H]2CC[C@H](N3CC(NC(=O)CNC(=O)c4cccc(C(F)(F)F)c4)C3)CC2)ccn1", "IC50": 25},
      {"smiles": "O=C(CNC(=O)c1cccc(C(F)(F)F)c1)NC1CN(C2CC=C(c3ccc4c(c3)OCO4)CC2)C1", "note": "(stereo not drawn)", "IC50": 1000},
      {"smiles": "N#Cc1cccc([C@]2(O)CC[C@@H](N3CC(NC(=O)CNC(=O)c4cccc(C(F)(F)F)c4)C3)CC2)c1", "IC50": 410},
      {"smiles": "COc1cnccc1[C@H]1CC[C@H](N2CC(NC(=O)CNC(=O)c3cccc(C(F)(F)F)c3)C2)CC1", "IC50": 32},
      {"smiles": "O=C(CNC(=O)c1cccc(C(F)(F)F)c1)NC1CN([C@H]2CC[C@H](c3ccccc3)CC2)C1", "IC50": 35},
      {"smiles": "N[C@]1(c2ccccc2)CC[C@H](N2CC(NC(=O)CNC(=O)c3cccc(C(F)(F)F)c3)C2)CC1", "IC50": 240},
      {"smiles": "COc1ccc([C@H]2CC[C@H](N3CC(NC(=O)CNC(=O)c4cccc(C(F)(F)F)c4)C3)CC2)cc1", "IC50": 10},
      {"smiles": "N#C[C@]1(c2ccccc2)CC[C@H](N2CC(NC(=O)CNC(=O)c3cccc(C(F)(F)F)c3)C2)CC1", "IC50": "> 25000"},
      {"smiles": "O=C(CNC(=O)c1ccc(C(F)(F)F)cc1)NC1CN([C@H]2CC[C@H](c3ccc4c(c3)OCO4)CC2)C1", "IC50": 1200},
      {"smiles": "O=C(CNC(=O)c1cccc(C(F)(F)F)c1)NC1CN([C@H]2CC[C@H](c3ccc(O)cc3)CC2)C1", "IC50": 21},
      {"smiles": "O=C(CNC(=O)c1cccc(C(F)(F)F)c1)NC1CN([C@H]2CC[C@](O)(c3ccc(F)cc3)CC2)C1", "IC50": 210},
      {"smiles": "O=C(CNC(=O)c1cccc(C(F)(F)F)c1)NC1CN(C2CCC(c3c[nH]c4ccccc34)CC2)C1", "note": "(mixture of isomers)", "IC50": "< 1000"},
      {"smiles": "COc1ccc([C@]2(O)CC[C@@H](N3CC(NC(=O)CNC(=O)c4cccc(C(F)(F)F)c4)C3)CC2)cc1", "IC50": 20},
      {"smiles": "O=C(CNC(=O)c1cccc(C(F)(F)F)c1)NC1CN([C@H]2CC[C@H](c3ccc4c(c3)OCO4)CC2)C1", "IC50": 1800},
      {"smiles": "Cc1cccc(C)c1[C@]1(O)CC[C@@H](N2CC(NC(=O)CNC(=O)c3cccc(C(F)(F)F)c3)C2)CC1", "IC50": "> 25000"},
      {"smiles": "O=C(CNC(=O)c1cccc(C(F)(F)F)c1)NC1CN([C@H]2CC[C@H](c3ccc4[nH]cnc4c3)CC2)C1", "IC50": 27},
      {"smiles": "Nc1ccc([C@H]2CC[C@H](N3CC(NC(=O)CNC(=O)c4cccc(C(F)(F)F)c4)C3)CC2)nc1", "IC50": 85},
      {"smiles": "O=C(CNC(=O)c1cccc(C(F)(F)F)c1)NC1CN([C@H]2CC[C@H](c3ccncc3O)CC2)C1", "IC50": 52},
      {"smiles": "O=C(CNC(=O)c1cccc(C(F)(F)F)c1)NC1CN([C@H]2CC[C@](O)(c3ccc4c(c3)OCO4)CC2)C1", "IC50": 22},
      {"smiles": "O=C(CNC(=O)c1cccc(C(F)(F)F)c1)NC1CN([C@H]2CC[C@](C(=O)O)(c3ccccc3)CC2)C1", "IC50": "> 25000"}
    ]}
  ]
}
